This note sets out measurements from ChEMBL document CHEMBL1649483, “Molecular analysis of the gyrA and gyrB quinolone resistance-determining regions of fluoroquinolone-resistant Clostridium difficile mutants selected in vitro” (2009).

Holding throughout (type): functional
For assay [1], the system named is Clostridioides difficile. Nature of the assay: Antimicrobial activity against Clostridium difficile C253d selected after 4 ug/ml of moxifloxacin by Etest method.
In assay [2] the test system is Clostridioides difficile. Nature of the assay: Antimicrobial activity against Clostridium difficile A422C selected after 4 ug/ml of levofloxacin by Etest method. The procedure, abridged:
(§1)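 Stable in vitro-selected mutant tested for gatifloxacin susceptibility by Etest, per the manufacturer's instructions, with an 8 μg/ml breakpoint. For selection, the parent was grown in antibiotic-free brain heart infusion (BHI) for 24 h at 35°C under anaerobic conditions. […] Later steps used double the MIC. Stability was confirmed by three subcultures.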

In assay [3] the test system is Clostridioides difficile. Nature of the assay: Antimicrobial activity against Clostridium difficile 630h harboring GyrB […] mutant gene selected after 8 ug/ml of moxifloxacin by Etest method. The procedure, abridged:
as §1

Assay [4] has as its system Clostridioides difficile. Nature of the assay: Antimicrobial activity against Clostridium difficile C253B selected after 4 ug/ml of levofloxacin by Etest method.
In assay [5] the test system is Clostridioides difficile. The assay is described as follows: Antimicrobial activity against Clostridium difficile CD5a harboring GyrB Ser416Ala mutant gene selected after 2 ug/ml of moxifloxacin by Etest method.
Assay [6] has as its system Clostridioides difficile. The assay is described as follows: Antimicrobial activity against Clostridium difficile C253e selected after 4 ug/ml of moxifloxacin by Etest method.
The test system of assay [7] is Clostridioides difficile. The assay is described as follows: Antimicrobial activity against Clostridium difficile 630f selected after 4 ug/ml of moxifloxacin by Etest method. The procedure, abridged:
as §1

Assay [8] deals with Clostridioides difficile. Nature of the assay: Antimicrobial activity against Clostridium difficile CD5f harboring GyrB Ser416Ala mutant gene selected after 4 ug/ml of moxifloxacin by Etest method.
Assay [9] deals with Clostridioides difficile. The assay is described as follows: Antimicrobial activity against Clostridium difficile 630E harboring GyrA Ala118Val mutant gene selected after 8 ug/ml of levofloxacin by Etest method. The procedure, abridged: as §1
Assay [10] has as its system Clostridioides difficile. Nature of the assay: Antimicrobial activity against Clostridium difficile A422b selected after 2 ug/ml of moxifloxacin by Etest method. Summed up:
as §1

Assay [11] has as its system Clostridioides difficile. The assay is described as follows: Antimicrobial activity against Clostridium difficile BI2 by Etest method. Summed up:
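Parent clinical or nontoxigenic isolate tested for gatifloxacin susceptibility by Etest, run per the manufacturer's instructions; a fluoroquinolone breakpoint of 8 μg/ml was applied.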

Assay [12] has as its system Clostridioides difficile. Nature of the assay: Antimicrobial activity against Clostridium difficile 630d selected after 4 ug/ml of moxifloxacin by Etest method. The procedure, abridged:
as §1

The subject of assay [13] is Clostridioides difficile. Nature of the assay: Antimicrobial activity against Clostridium difficile A422e selected after 4 ug/ml of moxifloxacin by Etest method. Summed up: as §1
Assay [14] concerns Clostridioides difficile. Nature of the assay: Antimicrobial activity against Clostridium difficile C253c selected after 2 ug/ml of moxifloxacin by Etest method.
The test system of assay [15] is Clostridioides difficile. Nature of the assay: Antimicrobial activity against Clostridium difficile 630A selected after 4 ug/ml of levofloxacin by Etest method. The procedure, abridged: as §1
Assay [16] has as its system Clostridioides difficile. The assay is described as follows: Antimicrobial activity against Clostridium difficile 630F harboring GyrA Ala118Val mutant gene selected after 8 ug/ml of levofloxacin by Etest method. The procedure, abridged:
as §1

For assay [17], the system named is Clostridioides difficile. The assay is described as follows: Antimicrobial activity against Clostridium difficile A422G harboring GyrA Thr82Ile and GyrB Leu451Phe mutant genes selected after 8 ug/ml of levofloxacin by Etest method. Summed up: as §1
The test system of assay [18] is Clostridioides difficile. The assay is described as follows: Antimicrobial activity against Clostridium difficile A422D harboring GyrB Leu451Phe mutant gene selected after 8 ug/ml of levofloxacin by Etest method. Summed up:
as §1

Assay [19] concerns Clostridioides difficile. The assay is described as follows: Antimicrobial activity against Clostridium difficile 630g harboring GyrB […] mutant gene selected after 8 ug/ml of moxifloxacin by Etest method. The procedure, abridged:
as §1

Assay [20] deals with Clostridioides difficile. Nature of the assay: Antimicrobial activity against Clostridium difficile C253h harboring GyrA Ala118Ser mutant gene selected after 8 ug/ml of moxifloxacin by agar dilution method.
For assay [21], the system named is Clostridioides difficile. Nature of the assay: Antimicrobial activity against Clostridium difficile 630e selected after 4 ug/ml of moxifloxacin by agar dilution method. (In general: In agar dilution the substance is mixed into plates at graded concentrations.)
In assay [22] the test system is Clostridioides difficile. Nature of the assay: Antimicrobial activity against Clostridium difficile CD5B harboring GyrB Ser416Ala mutant gene selected after 4 ug/ml of levofloxacin by agar dilution method.
Assay [23] deals with Clostridioides difficile. Nature of the assay: Antimicrobial activity against Clostridium difficile A422E harboring GyrB Leu451Phe mutant gene selected after 8 ug/ml of levofloxacin by agar dilution method.
For assay [24], the system named is Clostridioides difficile. Nature of the assay: Antimicrobial activity against Clostridium difficile A422h harboring GyrA Asp81Asn mutant gene selected after 8 ug/ml of moxifloxacin by agar dilution method.
Assay [25] relates to Clostridioides difficile. The assay is described as follows: Antimicrobial activity against Clostridium difficile C253B selected after 4 ug/ml of levofloxacin by agar dilution method.
For assay [26], the system named is Clostridioides difficile. Nature of the assay: Antimicrobial activity against Clostridium difficile A422a selected after 2 ug/ml of moxifloxacin by agar dilution method.
Assay [27] concerns Clostridioides difficile. Nature of the assay: Antimicrobial activity against Clostridium difficile A422i harboring GyrA Asp81Asn mutant gene selected after 8 ug/ml of moxifloxacin by agar dilution method.
The test system of assay [28] is Clostridioides difficile. The assay is described as follows: Antimicrobial activity against Clostridium difficile A422d selected after 4 ug/ml of moxifloxacin by agar dilution method.
In assay [29] the test system is Clostridioides difficile. The assay is described as follows: Antimicrobial activity against Clostridium difficile C253D selected after 8 ug/ml of levofloxacin by agar dilution method.
Assay [30] concerns Clostridioides difficile. Nature of the assay: Antimicrobial activity against Clostridium difficile CD5C harboring GyrB Ser416Ala mutant gene selected after 4 ug/ml of levofloxacin by agar dilution method.
The test system of assay [31] is Clostridioides difficile. The assay is described as follows: Antimicrobial activity against Clostridium difficile BI2B selected after 4 ug/ml of levofloxacin by agar dilution method.
Assay [32] has as its system Clostridioides difficile. Nature of the assay: Antimicrobial activity against Clostridium difficile A422f selected after 4 ug/ml of moxifloxacin by agar dilution method.
Assay [33] concerns Clostridioides difficile. Nature of the assay: Antimicrobial activity against Clostridium difficile A422H harboring GyrA Thr82Ile and GyrB Leu451Phe mutant genes selected after 8 ug/ml of levofloxacin by agar dilution method.
In assay [34] the test system is Clostridioides difficile. The assay is described as follows: Antimicrobial activity against Clostridium difficile C253E selected after 8 ug/ml of levofloxacin by agar dilution method.
Assay [35] has as its system Clostridioides difficile. Nature of the assay: Antimicrobial activity against Clostridium difficile CD5 1-g harboring GyrA Ala92Glu and GyrB Ser416Ala mutant genes selected after 8 ug/ml of moxifloxacin by agar dilution method.
Assay [36] deals with Clostridioides difficile. Nature of the assay: Antimicrobial activity against Clostridium difficile A422A selected after 4 ug/ml of levofloxacin by agar dilution method.
Assay [37] deals with Clostridioides difficile. The assay is described as follows: Antimicrobial activity against Clostridium difficile CD5e harboring GyrB Ser416Ala mutant gene selected after 4 ug/ml of moxifloxacin by agar dilution method.
Assay [38] relates to Clostridioides difficile. Nature of the assay: Antimicrobial activity against Clostridium difficile BI2f harboring GyrB Arg447Lys and Asp426Asn mutant gene selected after 32 ug/ml of moxifloxacin by agar dilution method.
For assay [39], the system named is Clostridioides difficile. Nature of the assay: Antimicrobial activity against Clostridium difficile 630E harboring GyrA Ala118Val mutant gene selected after 8 ug/ml of levofloxacin by agar dilution method.
In assay [40] the test system is Clostridioides difficile. Nature of the assay: Antimicrobial activity against Clostridium difficile CD5D harboring GyrB Ser416Ala mutant gene selected after 8 ug/ml of levofloxacin by agar dilution method.
In assay [41] the test system is Clostridioides difficile. Nature of the assay: Antimicrobial activity against Clostridium difficile 630B selected after 4 ug/ml of levofloxacin by agar dilution method.
The test system of assay [42] is Clostridioides difficile. Nature of the assay: Antimicrobial activity against Clostridium difficile A422c selected after 2 ug/ml of moxifloxacin by agar dilution method.
The subject of assay [43] is Clostridioides difficile. Nature of the assay: Antimicrobial activity against Clostridium difficile 630A selected after 4 ug/ml of levofloxacin by agar dilution method.

In brackets after ≈: the same amount, converted by molar mass.

What is called MIC is the lowest concentration that inhibits growth of the organism. With `COc1c(N2CCNC(C)C2)c(F)cc2c(=O)c(C(=O)O)cn(C3CC3)c12` (stereo not drawn) [GATIFLOXACIN], the MIC in the assay on Clostridioides difficile [1] is 1 µg/mL; in the assay with Clostridioides difficile [2] it was 1 µg/mL; in the assay with Clostridioides difficile [3] it was at least 32 µg/mL; in the assay on Clostridioides difficile [4], 0.5 µg/mL; with Clostridioides difficile [5], 0.75 µg/mL; in the assay with Clostridioides difficile [6], 1 µg/mL. For the same compound, the MIC came out at 2 µg/mL with Clostridioides difficile [7]; 0.75 µg/mL in the assay with Clostridioides difficile [8]; 3 µg/mL with Clostridioides difficile [9]; 1.5 µg/mL in the assay on Clostridioides difficile [10]; 0.75 µg/mL (≈ 2 µM) against Clostridioides difficile [11]; 2 µg/mL in the assay with Clostridioides difficile [12]. The MIC in the assay with Clostridioides difficile [13] is 1.5 µg/mL; in the assay with Clostridioides difficile [14], 1 µg/mL; with Clostridioides difficile [15], 0.75 µg/mL; in the assay on Clostridioides difficile [16] it was 3 µg/mL; in the assay with Clostridioides difficile [17] it was at least 32 µg/mL; in the assay with Clostridioides difficile [18], 2 µg/mL. Besides, the MIC in the assay with Clostridioides difficile [19] was at least 32 µg/mL.

Turning to `C[C@H]1COc2c(N3CCN(C)CC3)c(F)cc3c(=O)c(C(=O)O)cn1c23.C[C@H]1COc2c(N3CCN(C)CC3)c(F)cc3c(=O)c(C(=O)O)cn1c23.O` [LEVOFLOXACIN], the MIC with Clostridioides difficile [20] was determined as 64 µg/mL; with Clostridioides difficile [21] it was 4 µg/mL; with Clostridioides difficile [22], 1 µg/mL; with Clostridioides difficile [23], 2 µg/mL; in the assay on Clostridioides difficile [24] it was 64 µg/mL; in the assay with Clostridioides difficile [25], 1 µg/mL. In addition, the minimum inhibitory concentration (MIC) was determined as 4 µg/mL in the assay on Clostridioides difficile [26]; 64 µg/mL with Clostridioides difficile [27]; 4 µg/mL with Clostridioides difficile [28]; 2 µg/mL in the assay with Clostridioides difficile [29]; 1 µg/mL in the assay on Clostridioides difficile [30]; 1 µg/mL in the assay with Clostridioides difficile [31]. Moreover, the MIC came out at 4 µg/mL in the assay with Clostridioides difficile [32]; 64 µg/mL in the assay on Clostridioides difficile [33]; 2 µg/mL with Clostridioides difficile [34]; 16 µg/mL in the assay on Clostridioides difficile [35]; 1 µg/mL in the assay on Clostridioides difficile [36]; 2 µg/mL in the assay on Clostridioides difficile [37]. Also, the MIC was found to be 64 µg/mL in the assay with Clostridioides difficile [38]; 8 µg/mL with Clostridioides difficile [39]; 2 µg/mL in the assay with Clostridioides difficile [40]; 1 µg/mL in the assay with Clostridioides difficile [41]; 4 µg/mL with Clostridioides difficile [42]; 1 µg/mL with Clostridioides difficile [43].
